# Rows were chosen to be rich in hits. Some 0.57% of all compounds tested hit in one or more screens of this group.
# GASC-1 inh = blocks human GASC-1 demethylase activity. Q9H3R0. hit rate 0.069% among 330,000. GST-JMJD2C(1-420) H3K9me3 demethylation, DELFIA europium. inhibition, % at 2.35 µM;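 active means more than half of a compound's replicate wells show inhibition beyond 50%, single wells judged on their own value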;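 further: signal counts dimethyl H3K9 product captured on neutravidin plate; 0% = median of DMSO wells and 100% = 0.3 times that DMSO median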
# p-CIP stab down = p/CIP protein destabilization. F442A p/CIP-EGFP cells, EGFP fluorescence, 16 h. decrease of EGFP signal, % at 10 µM. Q05BA5. hit rate 0.01% among 290,000;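 active means EGFP signal decrease of at least 30% at 10 µM or well 3 SD below plate mean, unless failing retest; inactive means the rest, including hits failing retest or dose response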
# VLA-4 inh = inhibition in a human VLA-4 binding assay. P13612. VLA-4 expressing cells, ligand binding flow cytometry. inhibition, % (about 7 µM as worked out from the volumes in the protocol). hit rate 0.2% among 330,000; in the data active means inhibition above about 50%
# Target sequence (P13612 whole entry, looked up): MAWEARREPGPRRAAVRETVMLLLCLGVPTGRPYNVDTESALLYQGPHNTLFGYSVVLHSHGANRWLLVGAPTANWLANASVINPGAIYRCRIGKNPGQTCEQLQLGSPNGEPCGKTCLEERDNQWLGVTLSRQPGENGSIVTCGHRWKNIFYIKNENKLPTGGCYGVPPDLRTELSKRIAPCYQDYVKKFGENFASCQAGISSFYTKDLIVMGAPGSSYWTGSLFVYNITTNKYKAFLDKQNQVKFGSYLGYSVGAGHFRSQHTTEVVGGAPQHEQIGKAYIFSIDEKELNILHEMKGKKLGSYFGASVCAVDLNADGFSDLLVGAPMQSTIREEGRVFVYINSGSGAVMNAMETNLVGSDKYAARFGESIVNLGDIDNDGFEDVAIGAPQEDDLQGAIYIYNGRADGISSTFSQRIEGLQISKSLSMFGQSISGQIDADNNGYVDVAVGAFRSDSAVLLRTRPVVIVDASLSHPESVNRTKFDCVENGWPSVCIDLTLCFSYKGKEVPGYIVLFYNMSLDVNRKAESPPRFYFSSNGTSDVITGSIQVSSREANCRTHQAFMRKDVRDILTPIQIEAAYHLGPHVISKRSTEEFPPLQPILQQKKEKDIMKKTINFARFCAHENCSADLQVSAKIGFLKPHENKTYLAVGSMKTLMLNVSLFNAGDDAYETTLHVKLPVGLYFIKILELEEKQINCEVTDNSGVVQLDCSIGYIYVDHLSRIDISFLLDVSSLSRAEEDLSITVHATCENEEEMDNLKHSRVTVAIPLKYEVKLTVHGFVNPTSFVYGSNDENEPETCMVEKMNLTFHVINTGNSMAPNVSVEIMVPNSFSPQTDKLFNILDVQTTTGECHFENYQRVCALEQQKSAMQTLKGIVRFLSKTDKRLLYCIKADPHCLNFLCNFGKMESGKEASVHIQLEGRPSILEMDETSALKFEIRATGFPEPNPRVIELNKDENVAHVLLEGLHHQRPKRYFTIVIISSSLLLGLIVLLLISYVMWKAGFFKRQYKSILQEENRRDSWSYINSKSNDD
# Arrestin-AP2 inh = inhibitors of human beta-arrestin and AP2 interaction | FITC-arrestin peptide / GST-AP2 beads, flow cytometry; AP2 beta2 appendage carries R879A mutation | inhibition, % at 10 µM | hit rate 0.31% among 340,000;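 active means inhibition above a set limit, near 3 SD of compounds lacking own fluorescence, cut at about 54% in these data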;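 further: plate controls were DMSO wells for no effect and 5 µM unlabelled arrestin peptide for full effect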
#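 Material – AP2 appendage R879A on GSH beads · Buffer or medium – PBS with 0.05% Tween 20 and 0.1% BSA · Probe or stimulus – fluorescein-tagged arrestin peptide at 50 nM final · Incubation – compound with beads 12 min RT, then probe 1 h RT · Detection – high-throughput flow cytometry of beads, ex 488, em 535 nm · Evaluation – percent response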
# Arr AP2 CP1 = blocks beta-arrestin peptide binding to human AP2 | shares compounds with Arrestin-AP2 inh | GST-AP2 beads, FITC arrestin peptide binding, flow cytometry; GST-fused beta2-adaptin appendage, R879A mutant | inhibition, % at 10 µM | hit rate 2% among 1,300 | AID 504908;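 active means inhibition above a set limit, roughly 3 SD of non-fluorescent compound noise, cut at about 38% in these data; inactive means inhibition at or below that limit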;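 further: loss of bead fluorescence from 50 nM FITC arrestin peptide bound to appendage; 0% = negative control wells and 100% = excess unlabelled arrestin peptide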
# GST-FITC bead = counter-screen for beta-arrestin AP2 inhibitors: GST-GSH bead binding. GST-fluorescein binding to GSH beads, fluorescence. inhibition, % at 10 µM. hit rate 2% among 1,300. AID 588338. shares compounds with Arrestin-AP2 inh;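 active means inhibition above 50%, about 3 SD of the inhibition seen with non-fluorescent compounds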;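 further: fluorescein maleimide labelled GST captured on 4 micron glutathione beads; higher means more loss of bead fluorescence from quenching or blocked binding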
# An asterisk follows results filed as active; i = inactive; . = not tested or not shown.
SMILES,GASC-1 inh,p-CIP stab down,VLA-4 inh,Arrestin-AP2 inh,Arr AP2 CP1,GST-FITC bead
CC(=O)N1CCN(S(=O)(=O)c2cccc(C(=O)NC3CCCC3)c2)CC1,5,.,5,-19,.,.
Cc1ccccc1OCC(=O)Nc1nc2ccccc2[nH]1,5,-2,-3,17,.,.
Cc1nnc(NC(=O)CSc2nnc(C(C)NC(=O)c3ccccc3F)n2C)s1 (stereo not drawn),-3,-4,0,-2,.,.
CCOC(=O)C(=O)Nc1ccc([N+](=O)[O-])cc1OC,0,-3,3,-5,.,.
CCOC(=O)c1[nH]c(C)c(CN(CCc2ccccc2)C(=O)CCC(=O)O)c1C,5,-16,-31,2,.,.
COc1ccc2nc(-c3ccccc3)cc(C(=O)OCC(=O)N3CC(C)OC(C)C3)c2c1 (stereo not drawn),4,.,0,54*,3,-2
COc1ccccc1NS(=O)(=O)c1cccc(C(=O)N2CCCCCC2)c1,.,.,.,55*,-4,-7
Cc1ccc(/C(COc2ccccc2O)=N\O)cc1,5,6,-9,57*,8,0
C(=N\c1nccs1)/Nc1nccs1,0,-2,3,-9,.,.
CCOC(=O)C1=C(COC(=O)CCOc2cccc(C)c2)NC(=O)NC1C (stereo not drawn),-6,.,19,11,-8,-6
Cc1ccc(C)c(S(=O)(=O)N2CCN(C(=O)Cn3cnc4c3c(=O)n(C)c(=O)n4C)CC2)c1,6,-13,-7,-2,.,.
Cc1ccc(NS(=O)(=O)c2cccc(C(=O)N3CCCC(C)C3)c2)cc1 (stereo not drawn),1,.,-8,58*,24,4
CC1CC(C)CN(CCCNC(=O)c2cc3c(=O)[nH]c4ccccc4c3n2C)C1 (stereo not drawn),7,-2,2,60*,-8,-12
CN1CCN(S(=O)(=O)c2cccc(C(=O)NC3CCCC3)c2)CC1,1,.,11,60*,3,3
Cc1ccc(S(=O)(=O)n2c(CN3CCCC(C)C3)nc3ccccc32)cc1 (stereo not drawn),0,-10,-4,22,.,.
O=C(NN1CCOCC1)c1cccc(Cl)c1,14,-4,3,71*,1,-11
COC(=O)c1cccc(Cn2c(Cl)c(/C=N/NC(=O)c3ccco3)sc2=O)c1,-2,4,-9,57*,-8,7
CSc1ccc(C(=O)C2CCCN(C(=O)c3nn(C)c(=O)c4ccccc34)C2)cc1 (stereo not drawn),-12,-6,15,58*,5,-4
O=C1CN(C(=O)c2ccc(Br)o2)C(c2ccccc2)c2cc(Cl)ccc2N1 (stereo not drawn),-8,-13,1,0,.,.
Nc1ncncc1-c1ccc(Cl)cc1,-18,-3,1,13,.,.
COc1ccc(NS(=O)(=O)c2cccc(C(=O)N3CCCC(C)C3)c2)cc1 (stereo not drawn),3,.,16,17,.,.
CCOc1cc(NC(=O)C2CC2)c(OCC)cc1NC(=O)c1ccccc1OCC,-6,-6,4,-6,.,.
COc1ccc(C2=NCN(c3ccc(C)cc3)C(=S)N2)cc1,13,-8,-3,80*,3,-12
O=C(CCCOc1ccc(Cl)cc1Cl)N/N=C/c1ccccc1,8,-22,-5,17,.,.
CCn1cc(C(=O)Nc2ccc(F)c(F)c2)cn1,-3,-8,-12,12,.,.
SMILES,GASC-1 inh,p-CIP stab down,VLA-4 inh,Arrestin-AP2 inh,Arr AP2 CP1,GST-FITC bead
O=C(Cc1ccccc1C(=O)O)Nc1cccc2ccccc12,6,-11,-4,60*,6,-4
CCCCNC(=S)N/N=C/c1ccc(OCC(=O)Nc2c(C)cc(C)cc2C)c(OC)c1,-8,-19,-1,103*,2,-2
Cc1ccc(-c2nn3c(C)nnc3c3ccccc23)cc1S(=O)(=O)NC(C)(C)CO,5,-15,-8,-12,.,.
COc1cccc(CN2CC(C(=O)N(C)Cc3ccc(C)cc3)CCC2=O)c1 (stereo not drawn),-9,5,7,6,.,.
O=C(CNC(=O)c1ccc(Cl)cc1)OCc1nc2ccccc2s1,-31,0,-4,-6,.,.
C/C(=N\Nc1ccc(S(=O)(=O)Nc2ccccc2)cc1[N+](=O)[O-])c1ccncc1,4,-4,-2,.,.,.
N#Cc1c(N)sc(=S)c2c1CCCC2,-2,-9,-7,89*,-3,-3
CC12CN3CC(C)(CN(C1)C3c1ccc(Br)cc1O)C2 (stereo not drawn),-1,-2,11,23,-7,0
COc1cc(NC(=O)CCCn2c(=S)[nH]c3ccccc3c2=O)cc(OC)c1OC,13,3,-8,-9,.,.
COC(=O)CN1C(=O)[C@H]2[C@@H](/C=C/c3ccccc3)N3C(=O)CN(Cc4ccccn4)C(=O)[C@@]3(Cc3ccccc3)[C@H]2C1=O,39,.,2,.,.,.
O=C(CCNC(=O)c1ccc(Cl)cc1)NCCC1=CCCCC1,12,.,13,64*,-10,-4
CCCC1(C(=O)OC)NC(c2ccc(OC)c(OC)c2)C2C(=O)N(c3cccc(C(C)=O)c3)C(=O)C21 (stereo not drawn),4,10,3,-8,.,.
O=C(O)/C=C/C(=O)Nc1ccc(Oc2ccccc2)cc1,-23,-2,-4,31,.,.
CCN1/C(=C/c2ccc3cc(C)ccc3[n+]2C)Sc2ccc3sccc3c21,.,-129,.,78*,68*,43
CCOc1ccc(NC(=O)c2ccc(NC(=O)COC(=O)Cc3ccc(OC)cc3)cc2)cc1,5,3,8,55*,5,-5
COCCNS(=O)(=O)c1cc(-c2nn(C)c(=O)c3ccccc23)ccc1C,i,8,6,0,.,.
COc1ccc(-n2c3c(cc(C(=O)NC4CCSC4=O)c2=O)C(=O)CC(C)(C)C3)cc1 (stereo not drawn),5,0,27,-44,.,.
Cc1cc(/C=C2/C(=N)N3C(c4ccccc4)=CSC3=NC2=O)c(C)n1-c1ccc(Cl)cc1,.,.,.,-4,.,.
CCOc1ccc(-c2c(C(=O)N/N=C/c3cccs3)nnn2-c2nonc2N)cc1,20,-19,-10,61*,4,-5
N#Cc1cccc(C(c2nnnn2C2CCCC2)N2CCC(Cc3ccccc3)CC2)c1 (stereo not drawn),4,-4,3,69*,-12,0
CCCC1(c2ccccc2)NC(=O)N(CC(=O)Nc2ccc3c(c2)OCCO3)C1=O (stereo not drawn),7,.,1,65*,20,1
Cn1c(=O)c2c(ncn2CC(=O)N/N=C/c2c[nH]c3ccccc23)n(C)c1=O,-5,-6,12,.,.,.
COC(=O)c1ccccc1NC(=O)CN1CCN(c2ccccn2)CC1,-4,-6,-15,-6,.,.
COc1ccc(NC(=O)N(CCN2CCCC2)Cc2cc3cc(OC)c(OC)cc3[nH]c2=O)cc1,-4,-4,-2,87*,5,-8
CCOC(=O)c1c(NC(=O)c2cccs2)sc(C)c1CC,-4,8,-2,11,.,.

# High-throughput results deposited in PubChem BioAssay by several laboratories.
